Published values collected from several papers.
Each line is one published result; the experiments were not run side by side.
CDK13 with cyclin K: Cyclin-dependent kinase 13, with cyclin K (CDK13, Homo sapiens, UniProt Q14004)
CDK13: Cyclin-dependent kinase 13 (CDK13, Homo sapiens, UniProt Q14004)

CN1CC(Oc2cnc(C#N)cc2-c2ccn3nc(NC(=O)C4CC4)cc3c2)C1 — inhibition (CDK13 with cyclin K; enzyme activity, inhibitor; 1 µM): 1%
COc1cc(Cl)c(C(=O)N[C@@H](CN[C@H]2CC[C@@H](N)CC2)Cc2ccc(C#N)cc2)cc1-c1ccc(CN[C@H](C)c2ccc(C)cc2)o1 — remaining activity (CDK13 with cyclin K; enzyme activity, inhibitor; 1 µM): 107%
CN([C@@H]1CCc2c(CC(=O)O)c3cc(S(C)(=O)=O)ccc3n2C1)S(=O)(=O)c1ccc(F)cc1 — remaining binding (CDK13; cell-free assay, competition with immobilised ligand; 1 µM): 86%
Cc1ccc(C(=O)NCc2ccsc2)cc1C#Cc1cn(C(C)C)c2ncnc(N)c12 — activity vs control (CDK13 with cyclin K; enzyme activity, inhibitor; 1 µM): 85%
Nc1ncnc2occ(-c3ccc(NC(=O)Nc4cc(C(F)(F)F)ccc4F)cc3)c12 — remaining signal (CDK13; cell-free assay, inhibitor; 20 µM): 0.1%
CN(C)c1nccc(-c2cnc3ncccn23)n1 — remaining binding (CDK13; binding; 1 µM): 58%
Cc1ccc(C(=O)Nc2ccc(CN3CCN(C)CC3)c(C(F)(F)F)c2)cc1C#Cc1cnc2cccnn12 — remaining activity (CDK13; enzyme activity, inhibitor; 23.5 nM): 6.4%
C[C@H](NC(=O)c1cnc2n1[C@](C)(Cc1ccc(C#N)cc1)C(=O)N2c1cc(Cl)c(F)c(Cl)c1)C(=O)NC1(c2ccccn2)CC1 — remaining binding (CDK13; cell-free assay, competition with immobilised ligand; 1 µM): 100%
